From paper PMC10809365 (ACS Omega, 2024)
Blank lines part the entries; values can stand above or below the compound they belong to.

Experiments:
AbDapE [1] = target: T1, AbDapE (Acinetobacter baumannii, UniProt A3M8H2); assay: DapE ninhydrin enzyme inhibition assay, AbDapE; type: biochemical; details: kinetic assays, modified ninhydrin assay
Method in brief: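 Purified His-tag-cleaved AbDapE at 8 nM final in 50 mM HEPES pH 7.5, 30 °C. Test compound (DMSO, 5% final) is preincubated with enzyme for 10 min before 2 mM N6-methyl-L,L-SDAP. After 10 min, heat to 100 °C for 1 min, chill, add 2% ninhydrin, 80 °C for 15 min, then read A570.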

HiDapE [2] = target: T2, HiDapE (Haemophilus influenzae, UniProt P44514); assay: Thermal shift assay, HiDapE; type: binding
T2 sequence (P44514 1-377): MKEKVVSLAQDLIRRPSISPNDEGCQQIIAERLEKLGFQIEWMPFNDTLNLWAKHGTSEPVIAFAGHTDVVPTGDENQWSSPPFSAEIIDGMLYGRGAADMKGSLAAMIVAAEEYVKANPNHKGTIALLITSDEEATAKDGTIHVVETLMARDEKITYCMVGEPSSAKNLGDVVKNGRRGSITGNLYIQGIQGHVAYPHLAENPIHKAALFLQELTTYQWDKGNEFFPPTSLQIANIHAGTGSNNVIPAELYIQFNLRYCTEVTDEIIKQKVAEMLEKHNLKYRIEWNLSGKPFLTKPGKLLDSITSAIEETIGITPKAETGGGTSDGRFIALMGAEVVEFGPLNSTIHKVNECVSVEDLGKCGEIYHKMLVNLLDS

AbDapE [3] = target: T1, AbDapE; assay: Thermal shift assay, AbDapE native; type: binding; details: 16 μM AbDapE + 10× dye
Method in brief: (§1)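 SYPRO Orange thermal melt at 10× dye in 50 mM HEPES pH 7.5, 10 µL triplicates. Protein is 16 µM for native AbDapE and 6 µM for SeMet AbDapE, with DMSO kept below 5%. Tm comes from the negative first derivative of the melting curves, further differentiated to the third derivative. Ki is calculated from Tm plotted against log[test compound] using a derived van't Hoff equation.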

AbDapE-SeMet = AbDapE-SeMet (Acinetobacter baumannii, UniProt A3M8H2); assay: Thermal shift assay, AbDapE-SeMet; type: binding; details: 6 μM AbDapE-SeMet + 10× dye
Method in brief: as §1

HiDapE [4] = target: T2, HiDapE; details: read-out: HiDapE IC50 (sulfate); previously published enzyme inhibition; cited from earlier work
DapE = DapE from E. faecium and E. coli studied; cited from earlier work
[5] = 0.001 mM Li2SO4, 200 nM HiDapE + 10× dye
[6] = 0.005 mM Li2SO4, 200 nM HiDapE + 10× dye
[7] = 0.1 mM Li2SO4, 200 nM HiDapE + 10× dye
[8] = 0.5 mM Li2SO4, 200 nM HiDapE + 10× dye
[9] = 1 mM Li2SO4, 200 nM HiDapE + 10× dye
[10] = 5 mM Li2SO4, 200 nM HiDapE + 10× dye
[11] = 10 mM Li2SO4, 200 nM HiDapE + 10× dye
[12] = 30 mM Li2SO4, 200 nM HiDapE + 10× dye
[13] = 50 mM Li2SO4, 200 nM HiDapE + 10× dye
[14] = 60 mM Li2SO4, 200 nM HiDapE + 10× dye
[15] = 70 mM Li2SO4, 200 nM HiDapE + 10× dye

T1 sequence (A3M8H2 whole entry): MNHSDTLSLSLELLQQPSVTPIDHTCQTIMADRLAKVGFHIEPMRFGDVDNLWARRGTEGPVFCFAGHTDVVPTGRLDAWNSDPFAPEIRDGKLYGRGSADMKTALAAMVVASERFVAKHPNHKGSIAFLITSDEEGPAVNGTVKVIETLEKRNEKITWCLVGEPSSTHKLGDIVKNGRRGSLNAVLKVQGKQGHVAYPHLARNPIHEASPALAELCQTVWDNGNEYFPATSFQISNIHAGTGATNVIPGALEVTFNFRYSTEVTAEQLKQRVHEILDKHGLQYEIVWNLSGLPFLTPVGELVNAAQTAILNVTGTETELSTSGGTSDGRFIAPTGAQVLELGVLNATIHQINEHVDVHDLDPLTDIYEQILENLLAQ
AbDapE-SeMet, sequence (A3M8H2 whole entry): as above

- Mode of inhibition of AbDapE (AbDapE [1]): competitive inhibitors
- Tm1 HiDapE (HiDapE [2]; [5]): 51.7 ± 0.3 °C
- Tm2 HiDapE (HiDapE [2]; [5]): 75.6 ± 0.3 °C
- Tm1 HiDapE (HiDapE [2]; [6]): 51.4 ± 0.2 °C
- Tm2 HiDapE (HiDapE [2]; [6]): 76.2 ± 0.5 °C
- Tm1 HiDapE (HiDapE [2]; [7]): 52.7 ± 0.4 °C
- Tm2 HiDapE (HiDapE [2]; [7]): 76.1 ± 0.6 °C
- Tm1 HiDapE (HiDapE [2]; [8]): 51.2 ± 0.7 °C
- Tm2 HiDapE (HiDapE [2]; [8]): 78.3 ± 0.1 °C
- Tm1 HiDapE (HiDapE [2]; [9]): 50.7 ± 0.2 °C
- Tm2 HiDapE (HiDapE [2]; [9]): 77.8 ± 0.1 °C
- Tm1 HiDapE (HiDapE [2]; [10]): 51.2 ± 0.6 °C
- Tm2 HiDapE (HiDapE [2]; [10]): 77.7 ± 0.1 °C
- Tm1 HiDapE (HiDapE [2]; [11]): 51.2 ± 0.6 °C
- Tm2 HiDapE (HiDapE [2]; [11]): 77.4 ± 0.1 °C
- Tm1 HiDapE (HiDapE [2]; [12]): 52.6 ± 0.5 °C
- Tm2 HiDapE (HiDapE [2]; [12]): 74.6 ± 0.3 °C
- Tm1 HiDapE (HiDapE [2]; [13]): 53.3 ± 0.5 °C
- Tm2 HiDapE (HiDapE [2]; [13]): 75.9 ± 0.1 °C
- Tm1 HiDapE (HiDapE [2]; [14]): 53.3 ± 0.3 °C
- Tm2 HiDapE (HiDapE [2]; [14]): 73.8 ± 0.1 °C
- Tm1 HiDapE (HiDapE [2]; [15]): 54.4 ± 0.5 °C
- Tm2 HiDapE (HiDapE [2]; [15]): 76.6 ± 0.1 °C
- Ki (HiDapE [2]; read-out: Ki (HiDapE, thermal shift), Tm vs log [concentration], derived Van't Hoff equation, 200 nM HiDapE + 10× dye): 18.4 mM
- Effect on stability (Tm) of HiDapE, in words (HiDapE [2]; thermal shift assays): stabilize HiDapE
- Tm1 AbDapE (AbDapE [3]; 0.001 mM Li2SO4): 41.4 ± 0.1 °C
- Tm2 AbDapE (AbDapE [3]; 0.001 mM Li2SO4): 63.1 ± 0.1 °C
- Tm1 AbDapE (AbDapE [3]; 0.005 mM Li2SO4): 41.8 ± 0.2 °C
- Tm2 AbDapE (AbDapE [3]; 0.005 mM Li2SO4): 62.8 ± 0.2 °C
- Tm1 AbDapE (AbDapE [3]; 0.1 mM Li2SO4): 41.6 ± 0.1 °C
- Tm2 AbDapE (AbDapE [3]; 0.1 mM Li2SO4): 62.2 ± 0.1 °C
- Tm1 AbDapE (AbDapE [3]; 0.5 mM Li2SO4): 41.7 ± 0.1 °C
- Tm2 AbDapE (AbDapE [3]; 0.5 mM Li2SO4): 63.1 ± 0.1 °C
- Tm1 AbDapE (AbDapE [3]; 1 mM Li2SO4): 41.3 ± 0.1 °C
- Tm2 AbDapE (AbDapE [3]; 1 mM Li2SO4): 63.0 ± 0.1 °C
- Tm1 AbDapE (AbDapE [3]; 5 mM Li2SO4): 41.6 ± 0.1 °C
- Tm2 AbDapE (AbDapE [3]; 5 mM Li2SO4): 61.5 ± 0.2 °C
- Tm1 AbDapE (AbDapE [3]; 10 mM Li2SO4): 41.5 ± 0.1 °C
- Tm2 AbDapE (AbDapE [3]; 10 mM Li2SO4): 60.4 ± 0.1 °C
- Tm1 AbDapE (AbDapE [3]; 30 mM Li2SO4): 42.2 ± 0.2 °C
- Tm2 AbDapE (AbDapE [3]; 30 mM Li2SO4): 59.1 ± 0.2 °C
- Tm1 AbDapE (AbDapE [3]; 50 mM Li2SO4): 42.1 ± 0.1 °C
- Tm2 AbDapE (AbDapE [3]; 50 mM Li2SO4): 58.3 ± 0.1 °C
- Tm1 AbDapE (AbDapE [3]; 60 mM Li2SO4): 42.4 ± 0.2 °C
- Tm2 AbDapE (AbDapE [3]; 60 mM Li2SO4): 57.5 ± 0.1 °C
- Tm1 AbDapE (AbDapE [3]; 70 mM Li2SO4): 42.4 ± 0.3 °C
- Tm2 AbDapE (AbDapE [3]; 70 mM Li2SO4): 56.7 ± 0.2 °C
- Tm AbDapE-SeMet (AbDapE-SeMet; 0.001 mM Li2SO4): 64.2 ± 0.7 °C
- Tm AbDapE-SeMet (AbDapE-SeMet; 0.005 mM Li2SO4): 64.1 ± 0.3 °C
- Tm AbDapE-SeMet (AbDapE-SeMet; 0.1 mM Li2SO4): 64.0 ± 0.2 °C
- Tm AbDapE-SeMet (AbDapE-SeMet; 0.5 mM Li2SO4): 64.9 ± 0.1 °C
- Tm AbDapE-SeMet (AbDapE-SeMet; 1 mM Li2SO4): 64.7 ± 0.5 °C
- Tm AbDapE-SeMet (AbDapE-SeMet; 5 mM Li2SO4): 65.2 ± 0.1 °C
- Tm AbDapE-SeMet (AbDapE-SeMet; 10 mM Li2SO4): 65.0 ± 0.3 °C
- Tm AbDapE-SeMet (AbDapE-SeMet; 50 mM Li2SO4): 63.1 ± 0.1 °C
- Tm AbDapE-SeMet (AbDapE-SeMet; 70 mM Li2SO4): 61.8 ± 0.1 °C
SMILES: O=S(=O)([O-])[O-].[Li+].[Li+] [Lithium sulfate]
- IC50 (HiDapE [4]): 13.8 mM

SMILES: Cc1ccccc1C(OCCN(C)C)c1ccccc1 (stereo not shown) [orphenadrine]
- Effect on Tm values of DapE, in words (DapE): lowering of the Tm values
